Source: PubChem BioAssay (several laboratories)
m5-HT2A agonist: mouse HTR2A agonism via beta-arrestin recruitment; 360,000 compounds, 0.66% hits; CHO-K1 mHTR2A beta-arrestin complementation, luminescence; percent of 30 µM serotonin response; P35363; AID 624169; activation, % at 7.6 µM;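 active means activation above a run cutoff, the mean activation of all tested compounds plus 3 SD, cut at about 14% in these data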
MC4R antagonist: blocks human MC4R cAMP signaling. MC4R-expressing cells, MTII-stimulated cAMP, LANCE TR-FRET. P32245. 360,000 compounds, 0.48% hits. inhibition, % at 6.5 µM;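 active means inhibition above its plate's cutoff, the mean of tested wells on that plate plus 3 SD, cut at about 29% in these data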
Target sequence (P32245 whole entry, looked up): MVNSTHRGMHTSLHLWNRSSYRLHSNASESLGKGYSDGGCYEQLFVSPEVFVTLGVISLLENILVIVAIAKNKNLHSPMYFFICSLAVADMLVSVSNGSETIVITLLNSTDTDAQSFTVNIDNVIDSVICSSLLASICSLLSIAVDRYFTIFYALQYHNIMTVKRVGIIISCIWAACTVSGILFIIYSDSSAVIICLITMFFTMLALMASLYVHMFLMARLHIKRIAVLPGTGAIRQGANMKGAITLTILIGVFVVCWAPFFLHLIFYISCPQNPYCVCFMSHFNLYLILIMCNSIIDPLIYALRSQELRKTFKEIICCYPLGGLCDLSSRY
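Test system: U2OS cells stably expressing human melanocortin 4 receptor (MC4R); also added: Melanotan II challenge; compound: 6.5 µM single dose; timing: 30-min compound preincubation, 1-h Melanotan II challenge, 1-h detection, room temperature; signal: Eu-cAMP/anti-cAMP TR-FRET, emission 671 nm; repeats: one well per compound, no replicates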
TAAR1 ag: human TAAR1 agonism | CHO RD-HGA16 TAAR1, Fluo-8 calcium fluorescence; vehicle wells 0%, saturating PEA agonist 100% | activation, % at 3 µM | 360,000 compounds, 0.99% hits;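 active means activation above the mean activation of all test compounds in the run plus 3 SD, cut at about 38% in these data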
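Test system: RD-HGA16 (CHO) cells co-expressing Gα16 and hTAAR1; dosing: one-point dosing at 3 µM (nominal); timing: 17-24 h seeding, 75 min 37 °C dye, 30 min RT; signal: kinetic Fluo-8 calcium fluorescence; read-out basis: % activation relative to PEA EC100 response; controls: DMSO and PEA EC100; replicates: n 1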
TAAR1 antag: antagonists of human TAAR1; Q96RJ0; 360,000 compounds, 1.5% hits; inhibition, % at 3 µM; AID 624466; CHO RD-HGA16 TAAR1, Fluo-8 calcium fluorescence, antagonist;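 active means inhibition above a per-plate cutoff, the mean inhibition of test compounds on that plate plus 3 SD, cut at about 49% in these data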
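System: CHO RD-HGA16 cells bearing hTAAR1. Reagent: EC80 β-phenethylamine stimulus. Schedule: seeding 17-24 h prior, 75-min 37 °C, 30-min RT dye loading. Signal: Fluo-8 intracellular calcium dye fluorescence, real-time kinetic reads. Read-out: % inhibition from peak post-agonist over basal fluorescence ratio. Benchmarks: vehicle wells and EC80 agonist wells. Replicates: n of 1.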
Beta2AR agonist: agonists of human beta-2 adrenergic receptor inducing internalization; Am2.2-beta2AR cells, FAP receptor internalization, flow cytometry; response, % (test concentration not listed); 340,000 compounds, 0.43% hits;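 active means response above a set limit, near 3 SD of response in nonfluorescent compounds, cut at about 42% in these data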
Target sequence (P07550 whole entry, looked up): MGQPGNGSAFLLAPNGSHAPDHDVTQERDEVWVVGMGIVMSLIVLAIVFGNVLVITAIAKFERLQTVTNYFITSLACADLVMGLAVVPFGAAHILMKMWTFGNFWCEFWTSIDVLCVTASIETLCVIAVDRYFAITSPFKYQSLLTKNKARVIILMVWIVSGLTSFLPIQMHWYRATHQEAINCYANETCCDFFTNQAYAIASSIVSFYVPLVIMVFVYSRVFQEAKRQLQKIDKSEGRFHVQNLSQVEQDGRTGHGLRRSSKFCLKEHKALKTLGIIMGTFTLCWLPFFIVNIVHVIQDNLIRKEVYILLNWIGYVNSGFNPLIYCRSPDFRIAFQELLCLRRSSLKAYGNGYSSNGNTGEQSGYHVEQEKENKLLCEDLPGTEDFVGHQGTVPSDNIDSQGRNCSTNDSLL
MC4R ag barr: human MC4R agonism via beta-arrestin; P32245; U2OS MC4R beta-arrestin complementation, luminescence; percent of melanotan II response, DMSO zero; activation, % at 8.9 µM; 360,000 compounds, 0.98% hits;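 active means activation above a per-plate cutoff, the mean activation of sample wells on that plate plus 3 SD, cut at about 8% in these data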
MC4R barr ag: human MC4R beta-arrestin agonism confirmation; shares compounds with MC4R ag barr; activation, % at 8.9 µM; AID 602192; 2,400 compounds, 31% hits; U2OS MC4R beta-arrestin recruitment, luminescence; scaled DMSO 0%, Melanotan II 100%;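 active means mean activation across replicates above the hit cutoff set in the earlier primary screen, cut at about 8% in these data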
MOR-DOR barr ag: counter-screen for MC4R agonists: agonists of mu-delta opioid heterodimer; activation, % at 9.2 µM; shares compounds with MC4R ag barr; 2,400 compounds, 5.8% hits; U2OS PathHunter beta-arrestin, beta-gal luminescence; percent of deltorphin B response, DMSO zero;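 active means mean activation across replicates exceeds the hit threshold derived in the earlier primary screen, cut at about 18% in these data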
Of the large screens only hits and unclear results are named; the others gave an inactive call (follow-up assays come after a bar, where shown). Shown are actives, neighbours in structure and some others; about 4.3% of the full set was active somewhere.

CN(C)c1ccc(-c2cc(NC=O)c3ncc(-c4ccc(F)c(Cl)c4)n3c2)cc1	none (no result: Beta2AR agonist)
O=C(CCc1ccccc1)N/N=C/c1cc(Br)ccc1O	MC4R ag barr 15.5 | MC4R barr ag inactive | MOR-DOR barr ag inactive
C=CCn1c(SCC(=O)Nc2ccc(OC)cc2)nc2ccccc2c1=O	MC4R ag barr 15 | MC4R barr ag inactive | MOR-DOR barr ag inactive
C=CCn1c(SCC(=O)NCC2CCCO2)nc2scc(-c3ccc(OC)cc3)c2c1=O (centres undefined)	none
Cc1ccc(NC(=O)COC(=O)CCCC2=NS(=O)(=O)c3ccccc3N2)cc1C	none
O=C(/C=C/c1ccc(OC(F)F)cc1)OCC(=O)N1CCc2ccccc21	MC4R ag barr 13 | MC4R barr ag inactive | MOR-DOR barr ag inactive
COC(=O)C1CCN(C(=O)COc2ccc(S(=O)(=O)N3CCOCC3)cc2Cl)CC1	none
COc1ccccc1C(=O)Nc1ccc(OCC(=O)N2CC(C)CC(C)C2)cc1 (centres undefined)	none
COc1cc(OC)cc(-c2sc3ccc(OC)cc3c2C#CC2(N)CCCCC2)c1	MC4R ag barr 21.1 | MC4R barr ag 14.5 | MOR-DOR barr ag inactive
CCc1ccc2c(c1)cc(CN(C(=S)Nc1ccccc1C)C1CC1)c1nnnn12	MC4R ag barr 12 | MC4R barr ag inactive | MOR-DOR barr ag inactive
Cc1cc2c(c(=O)o1)[C@@]1(C(=O)N(C)c3cccc(Br)c31)C1=C(CCCC1=O)O2	none (no result: m5-HT2A agonist, MC4R antagonist, Beta2AR agonist, MC4R ag barr)
NC(Cc1ccc(Cl)cc1)c1csc(NC(=O)Nc2ccccc2)n1 (centres undefined)	MC4R ag barr 20.2 (no result: Beta2AR agonist) | MC4R barr ag 22.2 | MOR-DOR barr ag inactive
COc1cccc(-c2cnc3c(NC=O)cc(-c4ccc(OC)cc4OC)cn23)c1	MC4R ag barr 14 (no result: Beta2AR agonist) | MC4R barr ag 12 | MOR-DOR barr ag inactive
COc1ccc(C(N)c2csc(Nc3ncccn3)n2)cc1 (centres undefined)	none (no result: Beta2AR agonist)
COc1ccc(NC(=O)N(C)C[C@H]2OCc3cn(nn3)CCCC(=O)N([C@H](C)CO)C[C@@H]2C)cc1	none (no result: m5-HT2A agonist, MC4R antagonist, Beta2AR agonist, MC4R ag barr)
CCOC(=O)c1oc2ccccc2c1NC(=O)COc1ccc(F)cc1	MC4R ag barr 36.9 (no result: TAAR1 ag, TAAR1 antag) | MC4R barr ag 25.1 | MOR-DOR barr ag 21.5
C=CCn1c(SCC(=O)c2ccc(OC)cc2)nnc1-c1cc2cccc(OC)c2o1	MC4R ag barr 53 | MC4R barr ag 12 | MOR-DOR barr ag inactive
COc1ccccc1N(Cc1ccccc1)S(=O)(=O)c1cccc(C(=O)Nc2ccc(C(C)=O)cc2)c1	none
COc1cc(CNC(=O)Nc2nc(C(N)Cc3ccc(C(F)(F)F)cc3)cs2)cc(OC)c1OC (centres undefined)	MC4R ag barr 10.3 (no result: Beta2AR agonist) | MC4R barr ag inactive | MOR-DOR barr ag inactive
CCSc1nnc(NC(=O)c2csc3c2CCCC3)s1	MC4R ag barr 15.1 | MC4R barr ag 27.2 | MOR-DOR barr ag inactive
COc1ccc(-c2cc(C(F)(F)F)nc(SCC(=O)NCc3cccs3)n2)cc1	MC4R ag barr 15.9 | MC4R barr ag inactive | MOR-DOR barr ag inactive
COc1ccccc1NC(=S)NCCc1ccc(F)cc1	none
C=CCSc1nc2c(c(=O)[nH]c(=O)n2C)n1Cc1ccc(C)cc1	MC4R ag barr 13.9 | MC4R barr ag inactive | MOR-DOR barr ag inactive
Cc1nc(NC(=O)c2cc3ccccc3o2)ccc1Br	MC4R ag barr 11 | MC4R barr ag inactive | MOR-DOR barr ag inactive
CC(=O)c1ccc(NC(=O)COC(=O)c2ccccc2Nc2ccccc2)cc1	MC4R ag barr 10 | MC4R barr ag inactive | MOR-DOR barr ag inactive
Cc1ccc(C(=O)NCN2CCN(c3ccccc3)CC2)cc1	none
CCCCNc1c(-c2ccc(OC)c(SC(C)CC)c2)nc2ccc(Cl)cn12 (centres undefined)	none
Cc1ccc(CSc2nnc(Nc3ccc(C)cc3)s2)cc1	MC4R ag barr 19 | MC4R barr ag inactive | MOR-DOR barr ag inactive
O=C(NCc1ccc2c(c1)OCO2)Nc1ccc2ccccc2c1	MC4R ag barr 10.9 | MC4R barr ag inactive | MOR-DOR barr ag inactive
Cc1cc(NC(=O)CCCSc2nc(-c3ccco3)cc(C(F)(F)F)n2)no1	none
COc1ccc(OC)c(CN2C(=O)CSCC2(C)C(=O)NC(C)C)c1 (centres undefined)	none (no result: MC4R antagonist, Beta2AR agonist, MC4R ag barr)
COc1ccc(-c2sc3ccc(N4CCOCC4)cc3c2C#CC2(O)CCCCC2)cc1	MC4R ag barr 31.9 | MC4R barr ag 45.2 | MOR-DOR barr ag inactive
CCn1c(=N)n(CC(=O)c2ccc(Br)s2)c2ccccc21	none
CCN1CCN(c2cc(N3CCc4ccccc4C3)c(F)cc2[N+](=O)[O-])CC1	MC4R ag barr 15 | MC4R barr ag 14 | MOR-DOR barr ag inactive
C[C@H](NS(=O)(=O)c1ccc2c(c1)OCCCO2)C(=O)N1CCN(Cc2ccc(C#N)cc2)CC1	none
COc1ccc(OC)c(C(=O)Nc2c(O)ccc3ccccc23)c1	none
CCC(=O)NC(Nc1sc2c(c1C(=O)OC)CCCC2)(C(F)(F)F)C(F)(F)F	TAAR1 ag 39.8, TAAR1 antag 63.6, MC4R ag barr 14.6 | MC4R barr ag inactive | MOR-DOR barr ag inactive
CCNc1nc(NCC)n2c(SCC(=O)Nc3ccccc3C(F)(F)F)nnc2n1	none
c1ccc(COC2CCCN(Cc3nc(Cc4ccccc4)no3)C2)cc1 (centres undefined)	MC4R ag barr 9.9 | MC4R barr ag inactive | MOR-DOR barr ag inactive
Cc1ccc(NC(=O)N2CCOCC2)cc1NC(=O)N1CCOCC1	none (no result: Beta2AR agonist)
COc1ccc(-c2nn(-c3ccccc3)cc2C(=O)Nc2ccc(C(=O)O)cc2)cc1OC	none
O=C(CNS(=O)(=O)c1ccccc1)NCc1ccco1	none
CC1CCCC(NC(=O)CCC(=O)c2ccc(F)cc2)C1C (centres undefined)	none
O=C(Nc1ccc(-c2noc(COc3ccccc3Cl)n2)cc1)c1ccco1	MC4R ag barr 26.8 | MC4R barr ag inactive | MOR-DOR barr ag inactive
CC(O)(c1ccc(F)c(F)c1)c1nc(-c2cccc3cccnc23)cs1 (centres undefined)	none (no result: Beta2AR agonist)
NC(=O)c1c(NC(=O)C2COc3ccccc3O2)sc2c1CCN(Cc1ccccc1)C2 (centres undefined)	MC4R ag barr 13.9 | MC4R barr ag inactive | MOR-DOR barr ag inactive
